ChEMBL document CHEMBL1124808, “The synthesis and antiallergy activity of 1-(aryloxy)-4-(4-arylpiperazinyl)-2-butanol derivatives” (1990)

What was measured:
Type in all cases: functional
[1] = test system: Rattus norvegicus; assay: Oral Antiallergic activity in the passive foot anaphylaxis (PFA) assay of various amines at the dose of 3.16 mg/kg; -33/-84
[2] = test system: Rattus norvegicus; assay: Percent change in volume of foot edema of test compound to that of positive control was determined at a dose of 10 mg/kg in rat; […]
[3] = test system: Rattus norvegicus; assay: Percent change in volume of foot edema of test compound to that of positive control was determined at a dose of 31.6 mg/kg in rat; […]/-69
[4] = test system: Rattus norvegicus; assay: Percent change in volume of foot edema of test compound to that of positive control was determined at a dose of 10 mg/kg in rat; -2/-65
[5] = test system: Rattus norvegicus; assay: Percent change in volume of foot edema of test compound to that of positive control was determined at a dose of 31.6 mg/kg in rat; -59/-83
[6] = test system: Rattus norvegicus; assay: Percent change in volume of foot edema of test compound to that of positive control was determined at a dose of 10 mg/kg in rat; -9/-80
[7] = test system: Rattus norvegicus; assay: Percent change in volume of foot edema of test compound to that of positive control was determined at a dose of 31.6 mg/kg in rat; -61/-63
[8] = test system: Rattus norvegicus; assay: Percent change in volume of foot edema of test compound to that of positive control was determined at a dose of 31.6 mg/kg in rat; -75/-83
[9] = test system: Rattus norvegicus; assay: Percent change in volume of foot edema of test compound to that of positive control was determined at a dose of 10 mg/kg in rat; -61/-88
[10] = test system: Rattus norvegicus; assay: Oral Antiallergic activity in the passive foot anaphylaxis (PFA) assay of various amines at the dose of 3.16 mg/kg; -38/-78
[11] = test system: Rattus norvegicus; assay: Percent change in volume of foot edema of test compound to that of positive control was determined at a dose of 10 mg/kg in rat; +22/-73
[12] = test system: Rattus norvegicus; assay: Percent change in volume of foot edema of test compound to that of positive control was determined at a dose of 31.6 mg/kg in rat; -85/-78
[13] = test system: Rattus norvegicus; assay: Percent change in volume of foot edema of test compound to that of positive control was determined at a dose of 10 mg/kg in rat; -11/-65
[14] = test system: Rattus norvegicus; assay: Percent change in volume of foot edema of test compound to that of positive control was determined at a dose of 31.6 mg/kg in rat; -66/-66
[15] = test system: Rattus norvegicus; assay: Percent change in volume of foot edema of test compound to that of positive control was determined at a dose of 31.6 mg/kg in rat; -17/-70
[16] = test system: Rattus norvegicus; assay: Percent change in volume of foot edema of test compound to that of positive control was determined at a dose of 10 mg/kg in rat; +14/-44
[17] = test system: Rattus norvegicus; assay: Percent change in volume of foot edema of test compound to that of positive control was determined at a dose of 31.6 mg/kg in rat; -48/-84
[18] = species on record: Cavia porcellus; assay: Dose that protects 50% of guinea pig from collapse was determined in guinea pig anaphylaxis assay; conditions: read-out: PD50
In short: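 Guinea pigs dosed by gavage (10 mL/kg) with compound in 0.5% Tween 80/water; reference theophylline 100 mg/kg po. At 1–24 h, exposed in chamber to aerosolized 1% (w/v) egg albumin at 10 L air/min for up to 5 min; protected if no collapse within 5 min. PD50 by Litchfield and Wilcoxon.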

[19] = test system: Rattus norvegicus; assay: Percent change in volume of foot edema of test compound to that of positive control was determined at a dose of 31.6 mg/kg in rat; -88/-75
[20] = test system: Rattus norvegicus; assay: Percent change in volume of foot edema of test compound to that of positive control was determined at a dose of 10 mg/kg in rat; -34/-78
[21] = test system: Rattus norvegicus; assay: Percent change in volume of foot edema of test compound to that of positive control was determined at a dose of 10 mg/kg in rat; -10/-44
[22] = test system: Rattus norvegicus; assay: Percent change in volume of foot edema of test compound to that of positive control was determined at a dose of 31.6 mg/kg in rat; -54/-44
[23] = test system: Rattus norvegicus; assay: Percent change in volume of foot edema of test compound to that of positive control was determined at a dose of 31.6 mg/kg in rat; 39/-78
[24] = test system: Rattus norvegicus; assay: Percent change in volume of foot edema of test compound to that of positive control was determined at a dose of 31.6 mg/kg in rat; -40/-81
[25] = test system: Rattus norvegicus; assay: Percent change in volume of foot edema of test compound to that of positive control was determined at a dose of 10 mg/kg in rat; -53/-76
[26] = test system: Rattus norvegicus; assay: Percent change in volume of foot edema of test compound to that of positive control was determined at a dose of 31.6 mg/kg in rat; -83/-69
[27] = test system: Rattus norvegicus; assay: Percent change in volume of foot edema of test compound to that of positive control was determined at a dose of 3.16 mg/kg in rat; -50/-84
[28] = test system: Rattus norvegicus; assay: Percent change in volume of foot edema of test compound to that of positive control was determined at a dose of 31.6 mg/kg in rat; -78/-69
[29] = test system: Rattus norvegicus; assay: Percent change in volume of foot edema of test compound to that of positive control was determined at a dose of 10 mg/kg in rat; -55/-63
[30] = test system: Rattus norvegicus; assay: Percent change in volume of foot edema of test compound to that of positive control was determined at a dose of 3.16 mg/kg in rat; -36/-80

Cc1cc(OCC(O)CCN2CCN(c3ccccc3)CC2)ccc1Cl (stereo unspecified)
PFA [1]: -33 | PFA [2]: -45 | PFA [3]: -71

OC(CCN1CCN(c2ccc(Br)cc2)CC1)COc1ccccc1 (stereo unspecified)
PFA [4]: -2 | PFA [5]: -59

OC(CCN1CCN(c2ccc(Cl)c(Cl)c2)CC1)COc1ccccc1 (stereo unspecified)
PFA [6]: -9 | PFA [7]: -61

CC(=O)c1ccc(N2CCN(CCC(O)COc3ccc(Cl)cc3)CC2)cc1 (stereo unspecified)
PFA [8]: -75 | PFA [9]: -61 | PFA [10]: -38

OC(CCN1CCN(c2cccc(Cl)c2)CC1)COc1ccccc1 (stereo unspecified)
PFA [11]: 22 | PFA [12]: -85

Cc1ccc(OCC(O)CCN2CCN(c3ccccc3)CC2)cc1 (stereo unspecified)
PFA [13]: -11 | PFA [14]: -66

OC(CCOc1ccccc1)CN1CCN(c2ccccc2)CC1 (stereo unspecified)
PFA [15]: -17

Cc1cc(C)cc(OCC(O)CCN2CCN(c3ccccc3)CC2)c1 (stereo unspecified)
PFA [16]: 14 | PFA [17]: -48

OC(CCN1CCN(c2ccccc2)CC1)COc1ccccc1 (stereo unspecified)
ED50 [18]: 40 mg/kg | PFA [19]: -88 | PFA [20]: -34

COc1ccc(OCC(O)CCN2CCN(c3ccccc3)CC2)cc1 (stereo unspecified)
PFA [21]: -10 | PFA [22]: -54

OC(CCN1CCN(c2cccc(C(F)(F)F)c2)CC1)COc1ccccc1 (stereo unspecified)
PFA [23]: 39

c1ccc(OCCN2CCN(c3ccccc3)CC2)cc1
PFA [24]: -40

OC(CCN1CCN(c2ccccc2)CC1)COc1ccc(Cl)cc1 (stereo unspecified)
PFA [25]: -53 | ED50 [18]: 6.69 mg/kg | PFA [26]: -83 | PFA [27]: -50

OC(CCN1CCN(c2ccc(F)cc2)CC1)COc1ccc(Cl)cc1 (stereo unspecified)
PFA [28]: -78 | PFA [29]: -55 | PFA [30]: -36
